Most compounds without a hit are left out; they make up all but 2.2% or so of the library.
NR2E3 ag-1 – agonists of human nuclear receptor NR2E3; Q9Y5X4; GST-NR2E3/biotin-RetCOR TR-FRET, 1536-well; inhibition of corepressor binding, % at 4.78 µM; 320,000 tested, 0.12% active; AID 2300;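 active = percent inhibition above the cutoff of mean plus 3 SD of all tested compounds, set per screening campaign, cut at about 20% in these data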;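 note: 0% = DMSO wells and 100% = biotin wells as full block of FRET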
Target sequence (Q9Y5X4 whole entry, looked up): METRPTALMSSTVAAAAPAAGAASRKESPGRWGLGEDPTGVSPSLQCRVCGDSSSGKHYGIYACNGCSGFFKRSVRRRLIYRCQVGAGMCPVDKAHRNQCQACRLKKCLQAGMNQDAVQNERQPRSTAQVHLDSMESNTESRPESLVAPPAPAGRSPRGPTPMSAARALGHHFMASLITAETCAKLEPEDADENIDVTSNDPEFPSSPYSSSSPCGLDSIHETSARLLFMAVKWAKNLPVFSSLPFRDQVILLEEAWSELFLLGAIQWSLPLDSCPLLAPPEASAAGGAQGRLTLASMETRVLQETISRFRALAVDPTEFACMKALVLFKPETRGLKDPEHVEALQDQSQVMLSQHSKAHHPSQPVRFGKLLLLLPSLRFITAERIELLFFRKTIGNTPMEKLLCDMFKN
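Material – GST-tagged NR2E3 plus biotinylated RetCOR corepressor · Quantity – NR2E3 fusion 1.35 nM · Times – 5 h incubation at 4 °C · Medium – pH 7.5 Tris-based buffer · Technique – TR-FRET, Eu(K)-anti-GST donor, streptavidin-D2 acceptor, ex 340, em 617/671 nm · Benchmarks – high control biotin, low control 0.6% DMSO · Format – 1536-well plates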
NR2E3 ag-2 – human photoreceptor-specific nuclear receptor agonism | AID 602229 | 360,000 tested, 0.35% active | CHO-S Gal4-NCOR/VP16-NR2E3 two-hybrid, luciferase | Q9Y5X4 | inhibition of corepressor binding, % at 3.98 µM;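 active = inhibition above the mean of all tested compounds plus 3 SD, cut at about 70% in these data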;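 note: 0% = DMSO with NR2E3 transfected cells and 100% = cells lacking NR2E3 construct; higher means lower luciferase signal from less NR2E3 corepressor binding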
Jurkat NFkB inh – inhibitors of the PMA/ionomycin-induced NF-kB reporter in Jurkat cells; PMA/ionomycin-induced NF-kB luciferase reporter, luminescence; inhibition, % at 4 µM; 330,000 tested, 0.53% active; in the data active = inhibition above about 50%
697 NFkB inh – lowers PMA/ionomycin-induced NF-kB signal in 697 B cells; 697 B-cell NF-kB luciferase reporter, 16 h; inhibition, % at 4 µM; 330,000 tested, 0.33% active; AID 435022; in the data active = inhibition above about 35%
FGF22 binding – shifts melting point of recombinant human FGF22; recombinant FGF22 thermal shift, SYPRO orange fluorescence; percent of sucrose octasulfate shift, DMSO zero; activity (Tm shift, normalised), % at 9.99 µM; 340,000 tested, 1.5% active; AID 651658;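 active = mean Tm shift, scaled 0 neutral to 100 positive control, at about 1.3% or above, every replicate too, limit read from the data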
Target sequence (Q9HCT0 whole entry, looked up): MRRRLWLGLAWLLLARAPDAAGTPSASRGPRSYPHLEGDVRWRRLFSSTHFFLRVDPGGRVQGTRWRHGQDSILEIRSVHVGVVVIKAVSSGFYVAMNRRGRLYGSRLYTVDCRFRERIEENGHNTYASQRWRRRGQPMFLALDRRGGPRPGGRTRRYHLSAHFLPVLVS
miR-122 sensor – blocks miR-122 activity in Huh7 sensor cells; Huh7 miR-122 Renilla luciferase sensor, 48 h; neutral wells = 0, positive control = 100; activation (reporter increase), % at 12.5 µM; 340,000 tested, 0.3% active;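 active = mean replicate activation score at least 90 and every replicate individually at or above 90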;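 note: higher luciferase means less miR-122 activity so hits act as miR-122 inhibitors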
NR2E3 ag conf – confirmation of human NR2E3 agonists | shares compounds with NR2E3 ag-2 | CHO-S mammalian two-hybrid NR2E3-NCOR, luciferase luminescence | inhibition, % at 3.98 µM | 2,300 tested, 51% active | AID 624378;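 active = average inhibition above a cutoff equal to the mean inhibition of all tested compounds plus one SD, cut at about 70% in these data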;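 note: 0% = DMSO in NR2E3 cells and 100% = DMSO in cells lacking NR2E3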
GAL4-VP16 luc – reduces GAL4-VP16 reporter signal in NR2E3 counterscreen; shares compounds with NR2E3 ag-2; CHO-S GAL4-VP16 luciferase reporter, luminescence; inhibition, % at 3.98 µM; 2,300 tested, 29% active; AID 624379;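 active = mean inhibition above a cutoff equal to the average over all tested compounds plus one standard deviation, cut at about 70% in these data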;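 note: luciferase from a UAS reporter driven by GAL4-VP16 transactivation; 0% = DMSO with VP16-transfected cells and 100% = DMSO with cells lacking VP16; higher means less reporter light so more repression of VP16 activity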
* hit, by the source's call; . = not tested or not shown; [ ] = another dose, or the depositor's remark.

SMILES	NR2E3 ag-1	NR2E3 ag-2	Jurkat NFkB inh	697 NFkB inh	FGF22 binding	miR-122 sensor	NR2E3 ag conf	GAL4-VP16 luc
C[C@H](CO)N1C[C@H](C)[C@H](CN(C)Cc2ccccn2)Oc2ncc(-c3ccc(C#N)cc3)cc2C1=O	.	.	.	.	0.0	-5.2[16.7 µM]	.	.
O=C(OCCN1C(=O)c2cccc3c(N4CCOCC4)ccc(c23)C1=O)c1ccccc1Cl	4.0	51.8	.	.	.	.	92.6*	91.6*
CCOc1c(Br)cc(CNc2ccc3c(c2)OCCO3)cc1OC	1.6	65.6	45.9	-28.9	.	18.0	17.6	-4.5
Brc1cccc(-c2nnc(SCc3nc4ccccc4[nH]3)o2)c1	-0.5	-8.7	-10.2	0.3	.	13.2	.	.
CCN1/C(=C/c2sc(-c3ccccc3C)c[n+]2C)Sc2ccccc21	.	90.0*	.	.	0.4	.	99.2*	85.4*
CCCNC(=O)N1CC2(CCN(C(=O)CC3CC3)CC2)c2c(n(C)c3cc(OC)ccc23)[C@@H]1CO	.	.	.	.	0.1	.	.	.
O=C(C[C@H]1C[C@@H]2c3cc(NS(=O)(=O)c4ccccc4)ccc3O[C@@H]2[C@H](CO)O1)NC1CCCCC1	.	.	.	.	-0.5	6.9[16.7 µM]	.	.
COc1ccc(C2Nc3ccccc3C(=O)N2Cc2ccccc2)cc1 (centres undefined)	-2.3	-6.8	-11.3	-2.5	0.0	.	.	.
O=C(C[C@@H]1CC[C@H](NS(=O)(=O)c2ccccc2)[C@H](CO)O1)NCc1ccc(Cl)c(Cl)c1	.	.	.	.	0.3	.	.	.
COc1cccc(-c2ccc3c(c2)O[C@H](CN(C)C(=O)C2CCC2)[C@H](C)CN([C@@H](C)CO)S3(=O)=O)c1	.	.	.	.	-0.3	-19.5[16.7 µM]	.	.
Clc1ccc(-c2nnc(CSc3nnc(-c4cccs4)n3Cc3ccccc3)o2)cc1	0.2	74.3*	29.9	-12.7	0.0	-14.2	87.7*	74.1*
O=C(Cc1ccccc1)N[C@H]1CC[C@H](CC(=O)N2CCCCC2)O[C@@H]1CO	.	.	.	.	0.1	.	.	.
CC(=O)C1=C(c2ccc(Br)cc2)C(=O)c2ccccc2C1=O	-1.1	103.4*	.	.	.	-76.2	98.6*	92.3*
OC1(c2ccc(OC(F)F)cc2)CSC(=Nc2cccnc2)N1C1CC1 (centres undefined)	1.2	69.0	15.8	-50.5	.	-4.5	70.0	60.1
Cc1ccccc1S(=O)(=O)N1C[C@@H](O)COC[C@H]2O[C@H](CC(=O)O)CC[C@@H]21	.	.	.	.	0.3	-3.8[16.7 µM]	.	.
CCOCCCNC(=O)c1ccc(C2SCC(=O)N2Cc2ccccc2)cc1 (centres undefined)	-0.1	-3.2	5.0	-3.0	-0.2	6.2	.	.
CN(C)S(=O)(=O)N1CCC(Oc2cccc(C(=O)NC3CCCCC3)c2)CC1	-3.4	47.9	29.5	-28.5	0.0	-5.5	24.0	42.3
COc1ccccc1NC(=S)NN=C(C)c1ccccn1	.	78.3*	.	.	-0.3	8.9	-25.7	-1.1
CN(Cc1nc(-c2cnccn2)no1)CC1(c2ccccc2)CC1(C)C (centres undefined)	1.6	15.0	5.4	12.9	-0.2	13.6	.	.
COCc1cc(=O)n2[nH]c(C)c(-c3ccc(Cl)cc3)c2n1	.	51.2	.	.	-0.3	.	41.8	35.4
N/C(=N\OC(=O)c1ccccc1)c1ccccn1	4.3	-131.7	-77.5	-141.6	-0.3	-8.2	.	.
COc1ccc(S(=O)(=O)N(C)C[C@H]2Oc3ccc(NC(=O)Nc4ccccc4)cc3C(=O)N([C@H](C)CO)C[C@H]2C)cc1	.	.	.	.	-0.1	64.0[16.7 µM]	.	.
Cc1ccc(NC(=O)CN2C(=O)S/C(=C/c3ccc(O)c([N+](=O)[O-])c3)C2=O)cc1C	.	-25.5	-8.1	12.6	0.1	.	.	.
Cc1nc2ccc(NS(=O)(=O)c3cccc([N+](=O)[O-])c3)cc2s1	.	62.8	-2.0	-14.8	-0.5	6.3	85.3*	72.3*
C[C@@H]1CCCCO[C@H](CN(C)Cc2ccc3c(c2)OCO3)[C@@H](C)CN([C@@H](C)CO)C(=O)c2cc(NC(=O)Nc3cccc4ccccc34)ccc2O1	.	.	.	.	-0.2	-16.1[16.7 µM]	.	.
SMILES	NR2E3 ag-1	NR2E3 ag-2	Jurkat NFkB inh	697 NFkB inh	FGF22 binding	miR-122 sensor	NR2E3 ag conf	GAL4-VP16 luc
Cc1ccccc1-c1ccc([C@@H]2[C@@H](CO)N3CCCCN(CC4CC4)C[C@H]23)cc1	.	.	.	.	0.2	6.4[16.7 µM]	.	.
COc1ccc(CC(=O)Nc2cccc(S(=O)(=O)N3CCCCCC3)c2)cc1OC	-2.8	79.6*	.	.	.	10.2	89.7*	77.3*
C[C@@H]1CN([C@@H](C)CO)C(=O)c2cc(C#CCN(C)C)cnc2O[C@H]1CN(C)Cc1ccccc1	.	.	.	.	-0.1	2.7[16.7 µM]	.	.
O=C(NNc1ccccc1)C(=O)NNc1ccccc1	.	52.6	.	.	0.1	6.9	51.8	9.2
Cc1c(C(=O)NCc2ccc(C(C)C)cc2)sc(=O)n1Cc1ccc(S(=O)(=O)N(C)C)cc1	.	73.8*	.	.	-0.2	.	87.3*	80.4*
Cc1cc(C)c(S(=O)(=O)/N=C2/C=C(Sc3ncn[nH]3)C(=O)c3ccccc32)cc1C	9.1	101.6*	.	.	.	.	48.9	-12.0
Cc1nc2c(-c3ccc(Cl)cc3)c(C)[nH]n2c(=O)c1Cc1ccccc1	1.1	87.8*	4.1	15.7	0.2	.	99.5*	57.0
Cc1ccc(S(=O)(=O)N[C@@H]2CC[C@@H](CC(=O)O)O[C@H]2CO)cc1	.	.	.	.	0.0	-11.1[16.7 µM]	.	.
c1ccc2c(c1)Cn1c-2nc2ccccc21	3.8	-112.6	-92.6	-106.6	.	-5.9	.	.
Cc1noc(C)c1NC(=O)Nc1ccc2c(c1)C(=O)N([C@H](C)CO)C[C@H](C)[C@@H](CN(C)Cc1ccc(C(=O)O)cc1)OCCCC[C@@H](C)O2	.	.	.	.	0.0	7.2[16.7 µM]	.	.
COc1cc2c(oc(=O)c3cc(C)cc(OC)c32)c2c(C3OC(C)C(O)C(C)(O)C3O)ccc(O)c12 (centres undefined)	.	53.5	.	.	-1.4	-1.0	71.1*	55.9
Cc1ccc(C(=O)N2CCN(S(C)(=O)=O)C2)cc1	2.0	-2.8	11.6	22.2	.	4.8	.	.
C[C@H]1CN([C@@H](C)CO)C(=O)Cc2cc(NS(=O)(=O)c3ccc(F)cc3)ccc2O[C@H]1CN(C)C(=O)Nc1ccc(F)cc1	.	.	.	.	-0.1	0.5[16.7 µM]	.	.
